B1: tRNA (parent)
chain: GUUCCGUUGGCGUAAUGGUAACGCGUCUCCCUCCUAAGGAGAAGACUGCGGGUUCGAGUCCCGUACGGAACG

Fewer inactive variants are shown than the library holds.

This data set covers variants of B1. Put plainly: yeast fitness relative to wild type (ratio to wild type); higher = fitter; tRNA-Arg(CCU), competitive growth, 37 C, YPD. Put shortly: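 Changes in genotype frequencies gave Darwinian fitness relative to wild type. Frequencies were read by 100-nucleotide paired-end sequencing of gene amplicons before and after pooled Saccharomyces cerevisiae strains, carrying tRNA-Arg(CCU) gene variants at the native locus, were competed in YPD at 37°C for 24 hours in six replicates. A genotype was kept only with ≥ 100 starting reads, and estimates < 0.5 were set to 0.5.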
Turning to C22G A40U A43U C61U, the yeast fitness is no more than 0.5.

On to C22A C29U C66G, for which the yeast fitness was no more than 0.5. For the variant C22G A36C U47A A69C, the yeast fitness is no more than 0.5. On to A21U U28A A42C C49G C62U, for which the yeast fitness was no more than 0.5. With C22G A69C the figure was 0.82; with C22G A69U, 0.903; with C22G C24G, 0.595.

For C22G C24U, the yeast fitness was determined as 0.894. Consider C22A C30A C33U C61G C62U, for which the yeast fitness was no more than 0.5. With C22A U28A U53G the figure was no more than 0.5. With C22G C24G C27G G58C the figure was no more than 0.5; with C22G C24U C29U C30G, 0.579.

Regarding C22A A65U A70G, the yeast fitness stood at 0.662. As to C22A U47C, the yeast fitness was 0.882. Turning to C22G A70U, the yeast fitness amounted to 1.01. Turning to C22G A70C, the yeast fitness was 0.963. With A21U U64G A69G the figure was no more than 0.5. With C22A U54C the figure was 0.917; with C22G C29G C66A A69U, no more than 0.5; with C22A G23C C34U A36G A40U G63A, no more than 0.5. With C22G A43C A45U G52A the figure was no more than 0.5.

For C22G C24U U28A C31G C55A G68C, the yeast fitness was no more than 0.5.

With A21U U26A A70C, the yeast fitness was no more than 0.5. As for C22G A45U G48C A57C G67U, the yeast fitness was no more than 0.5. Consider C22A G23A C33U C34G G51A, for which the yeast fitness was no more than 0.5.

Regarding C22A C27A A36U G39C, the yeast fitness is no more than 0.5. In the case of C22G A36C C61U, the yeast fitness is no more than 0.5. As for C22G C27G A45U C49U A57G A70G, the yeast fitness is no more than 0.5. On to C22A A36U G68C, for which the yeast fitness is no more than 0.5. Turning to C22G C29A A43C C60G, the yeast fitness was no more than 0.5. Next, C22G A36C A40G G58C C60A: no more than 0.5.

In the case of A21U U32G, the yeast fitness was 0.808. As to A21U U32A, the yeast fitness worked out at 0.643. Take C22A A42U G50C A57G: the yeast fitness was no more than 0.5. Take C22G C24A C61G C66A: the yeast fitness is no more than 0.5.

In the case of C22G A40C A43U, the yeast fitness is no more than 0.5. Next, C22G C24A G38A A57G: no more than 0.5; C22G A45U C49G A65U: no more than 0.5.

For A21U U32G U59C, the yeast fitness stood at 0.732. For C22G A57U C61U, the yeast fitness was no more than 0.5. As for C22G A37C U54C, the yeast fitness is no more than 0.5. Take C22A C61U: the yeast fitness amounted to 0.864. Next, C22A U26C U47C A57G C66A: 0.565; C22G C30U A37G A43U G67A: 0.603; C22A U26A C29G G50C: no more than 0.5. Next, C22A G51C: 0.719; C22G C27A A65G: no more than 0.5; A21U U28G A69C: 0.529. C22G C24G A45C U47C G63C: the yeast fitness was no more than 0.5. Consider C22G A36C U47A C66G, for which the yeast fitness is no more than 0.5. For C22A A37U C66U, the yeast fitness was no more than 0.5. In the case of C22A C31G G38C A43G, the yeast fitness is no more than 0.5. Regarding C22G C24U U64C, the yeast fitness was 0.538.

Regarding C22A G23A C33U A42U, the yeast fitness was no more than 0.5.

Regarding C22A C31G U35A, the yeast fitness was 0.558. Next, C22G A43G A70U: 0.683; C22A A36C C55G C61A: 0.611. Regarding C22G A36C C55U C60A C62G A69U, the yeast fitness was 0.563.

Regarding C22A A37C, the yeast fitness is 0.641.

Take C22A A37G: the yeast fitness came out at 0.823. With A21U U35A the figure was 0.584. Next, C22A A69U: 0.843.

Turning to C22G A42U C62A, the yeast fitness is no more than 0.5. On to C22G C24G G50A A70U, for which the yeast fitness was no more than 0.5. Next, C22G A45C C49U A57U C62A: 0.619. As to C22A C49G, the yeast fitness was 0.646. With C22A C49U the figure was 1.13; with C22A C49A, 0.669. With C22A U53C C62U the figure was no more than 0.5; with A21U G56A G67U A69C, no more than 0.5; with C22A G23A C34U A57C C66U A69C, 0.548. Next, C22G C24U A37C G51C C55U A70U: no more than 0.5; C22A A45U: 0.837; C22G C30A U47A: no more than 0.5. For C22A C24G U53C, the yeast fitness is no more than 0.5.

Consider C22A C27U A43G C46G C49U A69C, for which the yeast fitness is no more than 0.5. In the case of A21U U28G U59G, the yeast fitness is 0.609. Next, C22G A45G: 0.867; C22A C24G G52A G67C G68A: no more than 0.5. Next, A21U U35A G44A: no more than 0.5. With C22G C30A G51A, the yeast fitness is no more than 0.5.

With C22A C29A C61U, the yeast fitness was no more than 0.5. Next, C22G C24G C27G: 0.766; C22A G51C C60U: no more than 0.5; C22G C27G C31G G41A C61G A69U: no more than 0.5. C22G C29G C33U A42G: the yeast fitness is no more than 0.5. Next, C22G A45U U47A: no more than 0.5.

As to C22A A65C, the yeast fitness worked out at 0.836. Next, C22A U47A A65U: no more than 0.5; C22A U47A A65G: 0.573; C22G C29G A42G C46U A70U: no more than 0.5. Turning to C22A A37G C60G U64G, the yeast fitness is no more than 0.5. With C22A C24G A36G G39C C66U, the yeast fitness was no more than 0.5. Next, C22A C30U C34G A70U: no more than 0.5; A21U U54A A70G: 0.565; C22G A43U C46G: no more than 0.5. Next, C22A C29A C66A: 0.513. Next, C22A C34A G56C G58A C61A: 0.597; C22G C27G A45U A57G A70G: 0.595; C22G A42G G48C A65U: no more than 0.5. Take A21U U59G: the yeast fitness stood at 0.583. With A21U U59C the figure was 0.672; with C22A A57U G67A, 0.545. With C22A G48C the figure was 0.851. On to C22A G41A G50A, for which the yeast fitness is no more than 0.5. On to C22A G23C C34U A36G A40U, for which the yeast fitness is 0.548. Regarding C22G C24U C29U C30G U53A U54A, the yeast fitness was no more than 0.5. Next, A21U U54A: 0.533; C22G C27G C31G C61G A69C: no more than 0.5; A21U U54C C55G C60A C61G C66G: no more than 0.5.

With C22G A42C A65U G67A, the yeast fitness was no more than 0.5. Next, A21U U26A C30G A36C A57G: no more than 0.5; C22G C29U C31A: no more than 0.5; C22A G25A C31G G48C: no more than 0.5. With C22A U26A U54C C61A the figure was 0.612.

On to C22A G25C G63A, for which the yeast fitness is 0.622. For the variant C22A C27G G68U, the yeast fitness was no more than 0.5.

Turning to C22A A45C C61U, the yeast fitness was 0.604.

Consider C22A C33A A37U, for which the yeast fitness is no more than 0.5.

As to C22A A37C A65G C66U, the yeast fitness is no more than 0.5. C22G A42U: the yeast fitness was found to be 0.699. With C22G A42G the figure was 0.716; with C22A C29G G38C A65U, no more than 0.5. Next, C22A A43U G68A: no more than 0.5; A21U U53A A65C G67A: 0.682; C22A C29G: 0.55. With C22A G25C the figure was 1.05. Turning to C22G C29G C46U A70U, the yeast fitness was 0.592. Take C22A U28C C30U G44A: the yeast fitness was no more than 0.5. With C22G A45C A65C the figure was no more than 0.5; with C22A A40C G50C, 0.908; with C22A U28G G58C U64C, no more than 0.5. With C22A A37C A69C the figure was no more than 0.5; with C22A C24G A43U C62A, no more than 0.5. As for C22G C24A G68C, the yeast fitness is no more than 0.5.

Regarding A21U G56C, the yeast fitness was 0.579.

For the variant C22G A42C C62U, the yeast fitness was 0.52. On to C22G C29G G44C G56A A57G G67U A70C, for which the yeast fitness is no more than 0.5.

For C22G A57U G63C, the yeast fitness was no more than 0.5. Next, C22A U28G C31G A42U: no more than 0.5.

For C22A G23A C33U C34G G67C A69C, the yeast fitness was no more than 0.5.

In the case of C22G C30G U47C, the yeast fitness was no more than 0.5.

In the case of C22A C34G A37C, the yeast fitness was no more than 0.5. Consider C22A C24A U26C C49U U64A, for which the yeast fitness was no more than 0.5. Next, C22A G39C A43U U53C: 0.723; C22A C27A: 0.718; C22G C24U A37C G51C C55U A69C A70U: 0.554. Consider C22A G25A A69U, for which the yeast fitness amounted to 0.793. Take C22A C30A U54C C55G: the yeast fitness is no more than 0.5. With C22A C29U A69U the figure was 0.592; with C22G A36C A37C, no more than 0.5. With C22G C27A C49A G56C A65G the figure was 0.746. For C22G A42G C49U, the yeast fitness is 0.712. As to C22G A43U A69C, the yeast fitness was found to be 0.656. For C22A C62U A65C, the yeast fitness was 0.663. In the case of C22A A40G, the yeast fitness is 0.671. As for C22A C30U, the yeast fitness worked out at 0.647. Take C22A C30G: the yeast fitness worked out at 0.636. With C22A C55U A65U the figure was no more than 0.5; with C22G C27G C29G C34A A43U U54C A65U, no more than 0.5. Next, C22G C27G C31G A57U: no more than 0.5; C22A U35G C66G A69U: no more than 0.5. With C22A C24A U26C the figure was 0.559.

For the variant C22A A43C G63C G67A, the yeast fitness was no more than 0.5.

Turning to C22A C66U, the yeast fitness worked out at 0.982. With C22G A43C U53C C55G the figure was no more than 0.5; with C22G A42C C60G, no more than 0.5.
